In ChEMBL document CHEMBL1133647, “Discovery of a potent, highly selective, and orally efficacious small-molecule activator of the insulin receptor” (J Med Chem, 2000):
Activity calls are given as the source filed them. Unless noted, the rule behind the calls is not given here.

Legend:
[1] = molecular target: Epidermal growth factor receptor (Homo sapiens) (UniProt P00533); assay: Percent epidermal growth factor receptor (EGFR) activity at 30 uM (NS = less than 5% activation); assay type: functional
Procedure, shortened: (§1)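 EGFR counterscreen: cell-based receptor activation assay run like the CHO IR assay (20 min compound exposure, lysate capture, radiometric kinase readout). Compound tested at 30 uM; result as % of control response to 100 nM EGF.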

Insulin receptor [2] = molecular target: T1, Insulin receptor (Homo sapiens, UniProt P06213); assay: Activation of human insulin receptor tyrosine kinase (IRTK)
Procedure, shortened: (§2)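 CHO cells stably transfected with human insulin receptor, plated 150 000 cells/well for 24 h, serum-starved 2 h, then exposed to compound 20 min at 37 °C. Lysate IR captured on anti-IR antibody wells (16 h, 4 °C), kinase reaction 40 min at 25 °C, radioactivity on phosphocellulose filters. Activity as % of maximal response to 100 nM insulin.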

[3] = molecular target: Platelet-derived growth factor receptor beta (Homo sapiens) (UniProt P09619); assay: Percent platelet derived growth factor receptor (PDGFR) activity at 30 uM (NS = less than 5% activation); assay type: functional
Procedure, shortened: (§3)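 PDGFR counterscreen: cell-based receptor activation assay run like the CHO IR assay (20 min compound exposure, lysate capture, radiometric kinase readout). Compound tested at 30 uM; result as % of control response to 100 nM PDGF.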

[4] = molecular target: Insulin-like growth factor 1 receptor (Homo sapiens) (UniProt P08069); assay: Percent insulin like growth factor receptor(IGFIR) activity at 30 uM (NS = less than 5% activation); assay type: functional
Procedure, shortened: (§4)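 IGFIR counterscreen: cell-based receptor activation assay run like the CHO IR assay (20 min compound exposure, lysate capture, radiometric kinase readout). Compound tested at 30 uM; result as % of control response to 100 nM IGFI.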

Insulin receptor [5] = molecular target: T1, Insulin receptor; assay: Activation of human insulin receptor tyrosine kinase (NA = inactive up to 100 uM); procedure, shortened: as §2
[6] = molecular target: Insulin-like growth factor 1 receptor (Homo sapiens) (UniProt P08069); assay: Percent insulin like growth factor receptor(IGFIR) activity at 30 uM ( NS = less than 5% activation); assay type: functional; procedure, shortened: as §4
[7] = molecular target: Epidermal growth factor receptor (Homo sapiens) (UniProt P00533); assay: Percent epidermal growth factor receptor (EGFR) activity at 30 uM; assay type: functional; procedure, shortened: as §1
[8] = molecular target: Insulin-like growth factor 1 receptor (Homo sapiens) (UniProt P08069); assay: Percent insulin like growth factor receptor(IGFIR) activity at 30 uM; assay type: functional; procedure, shortened: as §4
[9] = molecular target: Platelet-derived growth factor receptor beta (Homo sapiens) (UniProt P09619); assay: Percent platelet derived growth factor receptor (PDGFR) activity at 30 uM; assay type: functional; procedure, shortened: as §3
[10] = area under curve in preclinical species was measured after Intravenous administration at the given dose (0.1 mg/kg) in dog; assay type: ADME, organism-based, Canis lupus familiaris; conditions: in vivo
Procedure, shortened: (§5)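 Male rats, beagle dogs and rhesus monkeys dosed iv in ethanol/PEG400/water (1:3:6, v/v/v), n = 2. Plasma extracted and drug quantified by LC-MS/MS (LOQ = 8-100 ng/mL) against a dihydroxybenzoquinone internal standard.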

[11] = volume of distribution in preclinical species was measured after Intravenous administration at the given dose (0.01 mg/kg) in monkey; assay type: ADME, organism-based; conditions: simiiformes, in vivo; procedure, shortened: as §5
[12] = volume of distribution in preclinical species was measured after Intravenous administration at the given dose (0.05 mg/kg) in rat; assay type: ADME, organism-based; conditions: in vivo, read-out: Vdss; procedure, shortened: as §5
[13] = Time taken for maximum concentration in preclinical species was measured after oral administration at the given dose (0.5 mg/kg) in monkey; assay type: ADME, organism-based; conditions: simiiformes, in vivo
Procedure, shortened: (§6)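 Beagle dogs or rhesus monkeys (male) dosed orally at 0.5 mg/kg as a 0.5% methylcellulose suspension with 0.02% sodium lauryl sulfate. Plasma extracted and drug measured by LC-MS/MS (LOQ = 8-100 ng/mL) with an internal standard; bioavailability relative to iv dosing.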

Mus musculus [14] = species: Mus musculus; assay: Blood glucose level for the age- and sex-matched ob/+ lean mice; assay type: functional, organism-based
Procedure, shortened: (§7)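 Male ob/ob mice, 12 weeks old, with ob/+ lean controls, housed 7–9 per cage on chow and water ad libitum. Daily oral gavage of compound or vehicle (0.5% methylcellulose). Food was removed 0–6 h after dosing on days 1 and 2, then fed ad libitum. Blood glucose was taken before dosing and at 24 h after dosing, n = 10/group.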

[15] = Time taken for maximum concentration in preclinical species was measured after oral administration at the given dose (0.5 mg/kg) in rat; assay type: ADME, organism-based; conditions: in vivo
Procedure, shortened: (§8)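 Male rats dosed orally at 0.5 mg/kg in ethanol/PEG400/water (1:3:6, v/v/v). Plasma extracted and drug measured by LC-MS/MS (LOQ = 8-100 ng/mL) with an internal standard; bioavailability relative to iv dosing.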

[16] = area under curve in preclinical species was measured after oral administration at the given dose (0.5 mg/kg) in dog; assay type: ADME, organism-based, Canis lupus familiaris; conditions: in vivo; procedure, shortened: as §6
[17] = area under curve in preclinical species was measured after Intravenous administration at the given dose (0.05 mg/kg) in rat; assay type: ADME, organism-based; conditions: in vivo; procedure, shortened: as §5
[18] = maximum concentration in plasma in preclinical species was measured after oral administration at the given dose (0.5 mg/kg) in monkey; assay type: ADME, organism-based; design: dose 0.5 mg/kg, route oral; conditions: simiiformes; procedure, shortened: as §6
Mus musculus [19] = assay: Percent reduction of blood glucose level in a dose-dependent manner at 0.1 mpk administered once daily for 8-14 days by gavage to ad libitum fed animals; assay type: functional
[20] = area under curve in preclinical species was measured after oral administration at the given dose (0.5 mg/kg) in monkey; assay type: ADME, organism-based; conditions: simiiformes, in vivo; procedure, shortened: as §6
Canis familiaris [21] = assay: volume of distribution in preclinical species was measured after Intravenous administration at the given dose (0.1 mg/kg) in dog; assay type: ADME, organism-based, Canis lupus familiaris; conditions: in vivo; procedure, shortened: as §5
[22] = maximum concentration in plasma in preclinical species was measured after oral administration at the given dose (0.5 mg/kg) in dog; assay type: ADME, organism-based, Canis lupus familiaris; design: dose 0.5 mg/kg, route oral; procedure, shortened: as §6
[23] = plasma clearance in preclinical species was measured after Intravenous administration at the given dose (0.01 mg/kg) in monkey; assay type: ADME, organism-based; conditions: simiiformes, in vivo; procedure, shortened: as §5
[24] = plasma clearance in preclinical species was measured after Intravenous administration at the given dose (0.05 mg/kg) in rat; assay type: ADME, organism-based; conditions: read-out: Clp; procedure, shortened: as §5
Mus musculus [25] = assay: Decrease in blood glucose concentration at 24 hr postdosing of 10 mpk; assay type: functional, organism-based; procedure, shortened: as §7
Canis familiaris [26] = assay: terminal half life in preclinical species was measured after Intravenous administration at the given dose (0.1 mg/kg) in dog; assay type: ADME, organism-based, Canis lupus familiaris; conditions: in vivo; procedure, shortened: as §5
[27] = terminal half life in preclinical species was measured after Intravenous administration at the given dose (0.01 mg/kg) in monkey; assay type: ADME, organism-based; conditions: simiiformes, in vivo; procedure, shortened: as §5
[28] = Time taken for maximum concentration in preclinical species was measured after oral administration at the given dose (0.5 mg/kg) in dog; assay type: ADME, organism-based, Canis lupus familiaris; conditions: in vivo; procedure, shortened: as §6
[29] = maximum concentration in plasma in preclinical species was measured after oral administration at the given dose (0.5 mg/kg) in rat; assay type: ADME, organism-based; design: dose 0.5 mg/kg, route oral; procedure, shortened: as §8
Mus musculus [30] = assay: Percent reduction of blood glucose level in a dose-dependent manner at 1 mpk administered once daily for 8-14 days by gavage to ad libitum fed animals; assay type: functional
[31] = terminal half life in preclinical species was measured after Intravenous administration at the given dose (0.05 mg/kg) in rat; assay type: ADME, organism-based; conditions: in vivo; procedure, shortened: as §5
[32] = bioavailability in preclinical species was measured after oral administration at the given dose (0.5 mg/kg) in rat; assay type: ADME, organism-based; conditions: in vivo; procedure, shortened: as §8
Mus musculus [33] = assay: Blood glucose concentration at predosing of 10 mpk; assay type: functional, organism-based; procedure, shortened: as §7
Mus musculus [34] = assay: Percent reduction of blood glucose level in a dose-dependent manner at 10 mpk administered once daily for 8-14 days by gavage to ad libitum fed animals; assay type: functional
Canis familiaris [35] = assay: plasma clearance in preclinical species was measured after Intravenous administration at the given dose (0.1 mg/kg) in dog; assay type: ADME, organism-based, Canis lupus familiaris; conditions: in vivo; procedure, shortened: as §5
[36] = area under curve in preclinical species was measured after Intravenous administration at the given dose (0.01 mg/kg) in monkey; assay type: ADME, organism-based; conditions: simiiformes, in vivo; procedure, shortened: as §5
[37] = bioavailability in preclinical species was measured after oral administration at the given dose (0.5 mg/kg) in monkey; assay type: ADME, organism-based; conditions: primates, in vivo; procedure, shortened: as §6
[38] = bioavailability in preclinical species was measured after oral administration at the given dose (0.5 mg/kg) in dog; assay type: ADME, organism-based, Canis lupus familiaris; conditions: in vivo; procedure, shortened: as §6

T1 sequence (P06213 28-758 limits assumed): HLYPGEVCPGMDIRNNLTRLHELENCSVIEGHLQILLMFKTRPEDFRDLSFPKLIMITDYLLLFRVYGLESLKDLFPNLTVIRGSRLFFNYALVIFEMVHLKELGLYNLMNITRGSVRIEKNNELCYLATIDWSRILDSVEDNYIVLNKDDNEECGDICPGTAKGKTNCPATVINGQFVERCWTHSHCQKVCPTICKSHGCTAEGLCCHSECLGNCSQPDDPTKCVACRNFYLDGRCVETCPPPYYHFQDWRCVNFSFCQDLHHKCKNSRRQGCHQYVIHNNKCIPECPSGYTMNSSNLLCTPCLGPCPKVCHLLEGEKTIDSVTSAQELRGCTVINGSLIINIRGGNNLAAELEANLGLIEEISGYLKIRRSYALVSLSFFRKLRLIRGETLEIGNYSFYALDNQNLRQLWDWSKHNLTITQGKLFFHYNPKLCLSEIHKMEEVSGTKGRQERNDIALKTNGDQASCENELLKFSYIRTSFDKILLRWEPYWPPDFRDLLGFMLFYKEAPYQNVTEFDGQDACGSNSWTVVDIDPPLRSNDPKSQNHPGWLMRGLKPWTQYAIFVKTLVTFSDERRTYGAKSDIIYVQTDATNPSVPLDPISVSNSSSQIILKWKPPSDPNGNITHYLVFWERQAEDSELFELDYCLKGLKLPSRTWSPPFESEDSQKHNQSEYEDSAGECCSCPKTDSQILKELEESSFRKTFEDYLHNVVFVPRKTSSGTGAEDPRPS
T1 sequence (P06213 763-1382 limits assumed): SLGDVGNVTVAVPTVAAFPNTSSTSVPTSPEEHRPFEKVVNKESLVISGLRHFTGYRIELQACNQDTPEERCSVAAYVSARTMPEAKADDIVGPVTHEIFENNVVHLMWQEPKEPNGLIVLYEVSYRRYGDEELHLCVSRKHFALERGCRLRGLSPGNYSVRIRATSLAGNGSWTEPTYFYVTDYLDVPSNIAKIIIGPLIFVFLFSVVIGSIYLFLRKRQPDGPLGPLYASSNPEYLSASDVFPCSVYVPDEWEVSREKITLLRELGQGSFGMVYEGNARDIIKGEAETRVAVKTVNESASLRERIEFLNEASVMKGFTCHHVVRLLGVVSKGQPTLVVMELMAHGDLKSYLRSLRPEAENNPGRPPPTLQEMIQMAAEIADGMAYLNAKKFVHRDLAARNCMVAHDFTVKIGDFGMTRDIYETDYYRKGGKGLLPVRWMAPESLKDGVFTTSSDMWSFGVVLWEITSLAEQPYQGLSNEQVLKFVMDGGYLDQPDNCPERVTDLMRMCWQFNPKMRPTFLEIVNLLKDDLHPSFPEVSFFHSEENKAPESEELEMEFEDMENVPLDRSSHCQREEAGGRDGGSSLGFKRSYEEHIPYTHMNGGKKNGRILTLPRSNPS
Insulin-like growth factor 1 receptor (Homo sapiens), sequence (P08069 31-736 limits assumed): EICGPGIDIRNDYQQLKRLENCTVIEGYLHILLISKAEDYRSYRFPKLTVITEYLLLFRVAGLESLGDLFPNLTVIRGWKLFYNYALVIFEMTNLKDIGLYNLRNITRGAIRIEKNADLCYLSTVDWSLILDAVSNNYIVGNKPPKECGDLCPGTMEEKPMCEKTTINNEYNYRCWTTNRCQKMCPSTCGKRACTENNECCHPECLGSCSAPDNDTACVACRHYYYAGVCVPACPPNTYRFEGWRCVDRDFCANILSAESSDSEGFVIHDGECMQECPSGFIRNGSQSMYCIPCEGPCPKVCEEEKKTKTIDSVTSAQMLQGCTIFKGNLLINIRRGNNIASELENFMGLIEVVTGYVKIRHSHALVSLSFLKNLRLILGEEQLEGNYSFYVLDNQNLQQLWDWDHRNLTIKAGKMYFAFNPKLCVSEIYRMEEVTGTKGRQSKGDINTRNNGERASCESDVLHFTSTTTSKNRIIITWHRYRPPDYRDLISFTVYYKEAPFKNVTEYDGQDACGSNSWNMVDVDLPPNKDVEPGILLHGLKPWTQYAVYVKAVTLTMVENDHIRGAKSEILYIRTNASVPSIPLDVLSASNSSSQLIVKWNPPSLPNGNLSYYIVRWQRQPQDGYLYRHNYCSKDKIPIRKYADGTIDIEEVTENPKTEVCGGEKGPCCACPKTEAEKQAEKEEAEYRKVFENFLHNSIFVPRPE
Insulin-like growth factor 1 receptor (Homo sapiens), sequence (P08069 741-1367 limits assumed): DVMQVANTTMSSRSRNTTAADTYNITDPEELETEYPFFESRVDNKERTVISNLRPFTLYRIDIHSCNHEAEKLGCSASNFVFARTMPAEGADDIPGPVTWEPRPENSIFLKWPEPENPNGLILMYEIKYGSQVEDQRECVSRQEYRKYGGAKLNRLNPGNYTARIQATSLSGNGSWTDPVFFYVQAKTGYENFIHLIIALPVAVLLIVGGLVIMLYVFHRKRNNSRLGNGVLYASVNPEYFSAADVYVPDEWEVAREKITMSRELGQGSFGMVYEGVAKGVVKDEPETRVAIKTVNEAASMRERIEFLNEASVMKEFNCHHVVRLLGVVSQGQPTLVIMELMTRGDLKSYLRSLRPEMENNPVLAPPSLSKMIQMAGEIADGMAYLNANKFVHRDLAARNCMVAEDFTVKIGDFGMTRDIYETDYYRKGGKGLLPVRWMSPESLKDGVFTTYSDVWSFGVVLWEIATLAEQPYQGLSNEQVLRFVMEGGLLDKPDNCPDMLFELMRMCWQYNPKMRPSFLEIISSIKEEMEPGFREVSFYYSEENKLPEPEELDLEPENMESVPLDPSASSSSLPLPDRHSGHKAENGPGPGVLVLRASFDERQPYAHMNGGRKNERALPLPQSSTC
Platelet-derived growth factor receptor beta (Homo sapiens), sequence (P09619 whole entry): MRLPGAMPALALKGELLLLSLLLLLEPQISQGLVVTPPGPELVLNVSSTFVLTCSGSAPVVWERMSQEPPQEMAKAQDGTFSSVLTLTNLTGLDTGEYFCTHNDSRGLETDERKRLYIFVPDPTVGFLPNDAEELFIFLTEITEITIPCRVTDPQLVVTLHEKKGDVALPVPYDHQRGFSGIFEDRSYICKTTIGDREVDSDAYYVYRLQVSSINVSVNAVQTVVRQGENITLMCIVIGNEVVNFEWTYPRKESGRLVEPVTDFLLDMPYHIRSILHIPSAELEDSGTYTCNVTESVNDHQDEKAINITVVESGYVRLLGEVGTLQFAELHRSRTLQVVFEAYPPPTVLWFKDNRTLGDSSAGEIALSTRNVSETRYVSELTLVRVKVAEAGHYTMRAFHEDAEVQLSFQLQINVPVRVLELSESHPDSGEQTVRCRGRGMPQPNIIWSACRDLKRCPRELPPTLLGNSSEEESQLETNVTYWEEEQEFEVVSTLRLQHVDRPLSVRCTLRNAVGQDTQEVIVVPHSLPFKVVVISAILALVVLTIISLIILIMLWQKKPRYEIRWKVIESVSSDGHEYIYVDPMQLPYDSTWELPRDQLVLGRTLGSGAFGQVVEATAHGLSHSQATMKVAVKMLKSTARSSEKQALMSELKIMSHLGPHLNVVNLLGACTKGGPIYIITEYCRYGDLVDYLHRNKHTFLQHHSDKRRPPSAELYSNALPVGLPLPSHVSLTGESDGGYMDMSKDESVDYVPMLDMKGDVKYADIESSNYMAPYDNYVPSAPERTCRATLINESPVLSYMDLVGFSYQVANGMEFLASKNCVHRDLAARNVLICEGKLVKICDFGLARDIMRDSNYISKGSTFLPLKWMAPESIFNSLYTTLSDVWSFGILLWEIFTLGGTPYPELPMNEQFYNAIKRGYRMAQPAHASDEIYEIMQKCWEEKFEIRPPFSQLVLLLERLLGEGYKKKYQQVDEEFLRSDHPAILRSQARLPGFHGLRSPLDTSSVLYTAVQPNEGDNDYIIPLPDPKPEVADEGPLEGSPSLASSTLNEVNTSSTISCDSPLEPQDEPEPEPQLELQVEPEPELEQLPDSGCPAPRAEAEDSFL
Epidermal growth factor receptor (Homo sapiens), sequence (P00533 whole entry): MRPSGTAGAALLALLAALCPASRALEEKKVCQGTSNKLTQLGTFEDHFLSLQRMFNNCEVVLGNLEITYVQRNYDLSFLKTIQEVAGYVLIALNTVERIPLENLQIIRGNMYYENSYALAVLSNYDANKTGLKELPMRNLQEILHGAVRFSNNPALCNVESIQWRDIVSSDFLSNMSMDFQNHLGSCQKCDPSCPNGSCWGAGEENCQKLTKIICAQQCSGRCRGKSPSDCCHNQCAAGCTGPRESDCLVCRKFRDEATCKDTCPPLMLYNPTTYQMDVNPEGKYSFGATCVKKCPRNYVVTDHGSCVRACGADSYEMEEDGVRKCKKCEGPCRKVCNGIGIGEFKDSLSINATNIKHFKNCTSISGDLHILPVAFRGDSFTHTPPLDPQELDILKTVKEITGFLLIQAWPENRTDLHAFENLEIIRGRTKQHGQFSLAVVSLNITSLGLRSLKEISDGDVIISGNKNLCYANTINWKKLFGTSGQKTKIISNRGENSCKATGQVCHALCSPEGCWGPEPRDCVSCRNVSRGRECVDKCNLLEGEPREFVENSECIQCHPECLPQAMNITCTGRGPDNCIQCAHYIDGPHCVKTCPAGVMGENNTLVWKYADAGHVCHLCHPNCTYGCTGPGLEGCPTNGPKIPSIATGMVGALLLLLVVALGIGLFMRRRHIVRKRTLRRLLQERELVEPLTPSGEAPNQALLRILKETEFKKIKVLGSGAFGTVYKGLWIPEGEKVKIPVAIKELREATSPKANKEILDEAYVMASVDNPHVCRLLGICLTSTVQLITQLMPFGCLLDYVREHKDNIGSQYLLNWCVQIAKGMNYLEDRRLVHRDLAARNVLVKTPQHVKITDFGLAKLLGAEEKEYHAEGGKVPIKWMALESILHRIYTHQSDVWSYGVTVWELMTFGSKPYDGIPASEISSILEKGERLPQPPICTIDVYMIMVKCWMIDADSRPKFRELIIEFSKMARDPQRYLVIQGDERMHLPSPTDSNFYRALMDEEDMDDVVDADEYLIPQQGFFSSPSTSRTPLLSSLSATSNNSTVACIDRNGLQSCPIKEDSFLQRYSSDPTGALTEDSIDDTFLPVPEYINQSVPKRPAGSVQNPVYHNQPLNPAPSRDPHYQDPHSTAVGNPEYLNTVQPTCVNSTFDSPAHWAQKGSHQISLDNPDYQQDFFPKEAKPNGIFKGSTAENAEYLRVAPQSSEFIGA

Structure (SMILES): O=C1C(O)=C(c2coc3ccccc23)C(=O)C(O)=C1c1ccccc1
- Activation [1]: inactive
- EC50 (Insulin receptor [2]): 1.5 µM
- Activation [3]: inactive
- Activation [4]: inactive

Structure (SMILES): COc1ccc(C2=C(O)C(O)=C(c3ccccc3)C(=O)C2=O)cc1
- EC50 (Insulin receptor [5]): Not Active
- Activation [1]: inactive
- Activation [6]: inactive
- Activation [3]: inactive

Structure (SMILES): C=CC(C)(C)c1[nH]c2ccccc2c1C1=C(O)C(O)=C(c2c[nH]c3c(CC=C(C)C)cccc23)C(=O)C1=O
- Activation [7]: 15%
- Activation [8]: 38%
- EC50 (Insulin receptor [2]): 5 µM
- Activation [9]: 6%

Structure (SMILES): O=C1C(O)=C(c2ccc3ccccc3c2)C(=O)C(O)=C1c1ccccc1
- EC50 (Insulin receptor [2]): 30 µM
- Activation [3]: inactive
- Activation [4]: inactive

Structure (SMILES): O=C1C(O)=C(c2c[nH]c3ccccc23)C(=O)C(O)=C1c1ccccc1
- Activation [7]: 20%
- Activation [8]: 41%
- EC50 (Insulin receptor [2]): 0.3 µM
- Activation [3]: inactive

Structure (SMILES): O=C1C(O)=C(c2cccc3ccccc23)C(=O)C(O)=C1c1ccccc1
- EC50 (Insulin receptor [2]): 6 µM
- Activation [3]: inactive
- Activation [4]: inactive

Structure (SMILES): O=C1C(O)=C(c2csc3ccccc23)C(=O)C(O)=C1c1ccccc1
- Activation [1]: inactive
- EC50 (Insulin receptor [2]): 1 µM
- Activation [3]: inactive
- Activation [4]: inactive

Structure (SMILES): Cn1cc(C2=C(O)C(O)=C(c3ccccc3)C(=O)C2=O)c2ccccc21
- AUC [10]: 89800 ng·h/mL
- Vdss [11]: 0.31 L/kg
- Vd [12]: 0.1 L/kg
- Tmax [13]: 8 h
- Concentration (Mus musculus [14]): 143 mg/dL
- Tmax [15]: 10 h
- AUC [16]: 266000 ng·h/mL
- AUC [17]: 21800 ng·h/mL
- Cmax [18]: 7590 ng/mL
- Reduction (Mus musculus [19]): 29%
- Activation [1]: inactive
- AUC [20]: 278000 ng·h/mL
- Vdss (Canis familiaris [21]): 0.56 L/kg
- EC50 (Insulin receptor [2]): 0.3 µM
- Cmax [22]: 5270 ng/mL
- Clp [23]: 1.2 mL/h/kg
- clearance [24]: 2.28 mL/h/kg
- Concentration (Mus musculus [25]): 150 mg/dL
- T1/2 (Canis familiaris [26]): 93.5 h
- T1/2 [27]: 66 h
- Tmax [28]: 2.5 h
- Cmax [29]: 4880 ng/mL
- Activation [3]: inactive
- Reduction (Mus musculus [30]): 47%
- half-life [31]: 32 h
- bioavailability [32]: 79.3%
- Concentration (Mus musculus [33]): 233 mg/dL
- Reduction (Mus musculus [34]): 84%
- Activation [4]: inactive
- Clp (Canis familiaris [35]): 1.14 mL/h/kg
- AUC [36]: 8370 ng·h/mL
- bioavailability [37]: 66.5%
- bioavailability [38]: 59.2%

Structure (SMILES): Cc1cccc2c(C3=C(O)C(O)=C(c4c[nH]c5ccccc45)C(=O)C3=O)c[nH]c12
- Activation [7]: 25%
- Activation [8]: 32%
- EC50 (Insulin receptor [2]): 7 µM
